Screening data as filed in PubChem BioAssay.
TAAR1 antagonist – human TAAR1 antagonism; Q96RJ0; CHO RD-HGA16 TAAR1, Fluo-8 calcium fluorescence, antagonist; inhibition, % at 3 µM; 360,000 tested, 1.5% active;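 active means inhibition above a per-plate cutoff, the mean inhibition of test compounds on that plate plus 3 SD, cut at about 49% in these data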
Target sequence (Q96RJ0 whole entry, looked up): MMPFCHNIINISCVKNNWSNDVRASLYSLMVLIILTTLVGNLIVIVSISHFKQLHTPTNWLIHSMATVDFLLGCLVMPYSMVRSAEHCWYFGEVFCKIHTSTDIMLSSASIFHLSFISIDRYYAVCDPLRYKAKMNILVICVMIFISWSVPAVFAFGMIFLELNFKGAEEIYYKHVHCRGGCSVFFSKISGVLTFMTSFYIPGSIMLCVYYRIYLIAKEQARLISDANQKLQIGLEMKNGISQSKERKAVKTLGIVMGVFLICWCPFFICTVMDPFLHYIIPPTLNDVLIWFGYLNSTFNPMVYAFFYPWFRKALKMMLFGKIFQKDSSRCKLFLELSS
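Test system – hTAAR1-expressing CHO RD-HGA16 cells, Gα16-coupled · Also added – β-PEA at EC80 concentration, post-compound challenge · Compound – 3 µM, single point · Incubation – dye loading 75 min at 37 °C, then 30 min room temperature · Measured by – Fluo-8 intracellular calcium dye fluorescence, real-time kinetic reads · Benchmarks – vehicle and agonist controls · Replicates – singlicate, one well per test compound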
DAGLB inhibitor – diacylglycerol lipase beta (human) inhibition. inhibition, % at 5.17 µM. 340,000 tested, 0.059% active. Q8NCG7. HEK293T DAGLB membrane lysate, EnzChek fluorogenic substrate; in the data active means inhibition above about 34%
TAAR1 ag – agonists of human TAAR1 | AID 624467 | 360,000 tested, 0.99% active | CHO RD-HGA16 TAAR1, Fluo-8 calcium fluorescence; vehicle wells 0%, saturating PEA agonist 100% | Q96RJ0 | activation, % at 3 µM;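 active means activation above the mean activation of all test compounds in the run plus 3 SD, cut at about 38% in these data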
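Assay system: CHO-derived RD-HGA16 cells with stable Gα16 and human TAAR1; timing: 17-24 h seeding, 75 min 37 °C dye, 30 min RT; read-out: % activation from peak over basal fluorescence ratio, DMSO-to-PEA scaled; measured by: kinetic Fluo-8 calcium fluorescence; benchmarks: low control DMSO, high control PEA (EC100); doses: 3 µM single concentration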
GPR7 antagonist – human neuropeptides B/W receptor 1 antagonism. P48145. GPR7-expressing cells, fluorescence antagonist assay. inhibition, % at 4.4 µM. 290,000 tested, 1.1% active; in the data active means inhibition above about 16%, passing the limit was not always enough;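 further: cells stimulated with the agonist NPW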
Target sequence (P48145 whole entry, looked up): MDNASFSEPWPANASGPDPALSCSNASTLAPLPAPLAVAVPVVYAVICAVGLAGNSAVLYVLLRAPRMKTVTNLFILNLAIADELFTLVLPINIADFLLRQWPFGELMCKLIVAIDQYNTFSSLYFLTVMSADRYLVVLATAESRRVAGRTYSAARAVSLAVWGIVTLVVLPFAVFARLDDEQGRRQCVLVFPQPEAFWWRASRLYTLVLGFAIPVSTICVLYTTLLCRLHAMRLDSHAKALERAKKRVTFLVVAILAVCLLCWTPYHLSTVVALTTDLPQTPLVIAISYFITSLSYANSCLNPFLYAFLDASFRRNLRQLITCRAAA
MPTP inh – blocks calcium-induced mitochondrial swelling. isolated mouse mitochondria, Ca2+ swelling absorbance, 30 min. inhibition, % at 10 µM. 360,000 tested, 1.4% active;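 active means inhibition of 50% or more, scaled per plate between neutral and stimulator controls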
TAAR1 ag conf – confirmation of human TAAR1 agonists; shares compounds with TAAR1 ag; CHO RD-HGA16 TAAR1, Fluo-8 calcium fluorescence; scaled: DMSO 0%, maximal phenethylamine 100%; activation, % at 3 µM; 2,400 tested, 82% active; AID 651783;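 active means activation above a cutoff set at the run's mean compound activation plus 3 SD, cut at about 39% in these data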
Ga16 ag counter – nonselective agonist in parental cells, TAAR1 agonist counter-screen; shares compounds with TAAR1 ag; CHO-Ga16 parental, Fluo-8 calcium fluorescence; normalized to maximal ATP response, DMSO zero; activation, % at 3 µM; 2,400 tested, 50% active; AID 651787;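 active means activation above the run cutoff, the mean activation over all tested wells plus 3 SD, cut at about 12% in these data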
TAAR1 desensitize – TAAR1 response desensitization, agonist counter-screen; shares compounds with TAAR1 ag; CHO RD-HGA16 hTAAR1, Fluo-8 calcium, beta-PEA response inhibition; 2,400 tested, 46% active; AID 651951; inhibition, % at 3 µM;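 active means inhibition above the run cutoff, the mean inhibition of all test compounds plus 3 SD, cut at about 49% in these data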;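 further: beta-PEA stimulus applied at its EC80; loss of beta-PEA calcium signal after compound pretreatment read as receptor desensitization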
Ga16 antag count – nonselective Ga16 antagonism, counter-screen; AID 651952; shares compounds with TAAR1 ag; CHO-Ga16 ATP-induced calcium, Fluo-8 fluorescence; inhibition, % at 3 µM; 2,400 tested, 39% active;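 active means inhibition above the plate's mean compound inhibition plus 3 SD, computed per plate, cut at about 22% in these data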
A number is an active result; n = inactive; x = no result given. Rows were chosen to be rich in hits. Some 4% of all compounds tested hit in one or more screens of this group.

SMILES | TAAR1 antagonist | DAGLB inhibitor | TAAR1 ag | GPR7 antagonist | MPTP inh | TAAR1 ag conf | Ga16 ag counter | TAAR1 desensitize | Ga16 antag count
COc1ccc(CSC(=S)NNc2ccccc2)cc1 | n | n | n | x | n | x | x | x | x
Cc1ccc(NC(=O)COC(=O)c2ccc3c(c2)C(=O)N(CCc2ccccc2)C3=O)c(C)c1 | n | n | 77 | n | n | 64 | n | n | n
Cc1cccc(OCC(=O)N2CCc3ccccc3C2)c1 | n | n | 55 | n | n | 69 | n | n | n
Cc1cc(NC(=O)CS(=O)(=O)c2cn(Cc3cccc(C(F)(F)F)c3)c3ccccc23)no1 | n | x | n | x | n | x | x | x | x
COc1ccccc1CCn1cnc(C)c1CC(C)C | n | x | 76.2 | x | n | 68.7 | n | n | n
COc1ccc(C(=O)NC(=S)NNC(=O)c2ccc3ccccc3n2)cc1 | n | n | 51.4 | n | n | 89.3 | 69.0 | n | 37.5
C[C@@H]1CCCCO[C@@H](CN(C)C(=O)C2CCCCC2)[C@@H](C)CN([C@H](C)CO)C(=O)c2cc(NC(=O)NC3CCCCC3)ccc2O1 | n | n | n | x | n | x | x | x | x
Cc1cccc(C(=O)NC(=S)N2CCc3ccccc3C2)c1 | n | n | 62 | n | n | 65 | n | n | n
Cc1ccc(-c2nc3c(Cl)cc(Cl)cc3c(=O)n2O)cc1 | n | n | 79.5 | n | n | 48.7 | 51.9 | n | n
O=C1N[C@@H](Cc2ccccc2)COC(=O)[C@@H](Cc2ccc(F)cc2)CC/C=C/C[C@@H]1CC(=O)N(CCO)Cc1ccccc1 | n | n | n | x | n | x | x | x | x
O=C(COC(=O)/C=C/c1cccc(C(F)(F)F)c1)NCc1cccs1 | 66 | n | 79 | x | n | 66 | 44 | n | n
COc1ccc(CN2CCN(Cc3cccc(OC)c3)C(CCO)C2)cc1 (centres undefined) | n | n | n | n | n | x | x | x | x
O=C(Nc1cccc2c1CCCC2)c1cc(C2CCCCN2S(=O)(=O)c2cccs2)on1 (centres undefined) | n | x | n | x | n | x | x | x | x
CCOC(=O)c1c(C)[nH]c(C(=O)CN2C(=O)NC(CC)(c3ccccc3)C2=O)c1C (centres undefined) | n | n | 53.4 | n | n | n | 12.0 | n | n
COC(=O)c1c(-n2c(C)cc(C=O)c2C)sc2c1CCCC2 | 72.2 | n | 40.7 | n | n | n | n | n | n
NC(N)=N/N=C/c1ccc(Br)cc1 | n | n | 58.4 | n | n | 80.5 | n | n | n
O=C(C1=C(O)C(=O)N(CCc2ccccc2)C1c1cccnc1)c1ccco1 (centres undefined) | n | n | 47.3 | n | n | 59.3 | n | n | n
COc1cc(/C=C(\C#N)c2nc3ccc(C)cc3[nH]2)c([N+](=O)[O-])cc1OC | n | n | 47 | n | n | n | 30 | n | n
Nc1nc(SCC(=O)NCCc2ccccc2)[nH]c(=O)c1-c1ccccc1 | n | x | 62.2 | n | x | 53.1 | n | n | n
Cc1nn(Cc2ccccc2Cl)c(C)c1NC(=O)c1cc(-c2ccc(F)cc2)on1 | 63 | n | 55 | n | n | n | n | 53 | 26
Clc1ccc2nc(N3CCNCC3)nc(-c3ccccc3)c2c1 | n | n | 56.6 | n | n | 58.1 | 28.5 | n | n
COC(=O)Cc1nnn2c1[C@H](C)[C@H](c1ccccc1Br)OC[C@@H]2c1ccccc1 | n | x | n | x | x | x | x | x | x
NC(Cc1ccccc1)c1csc(Nc2ccc(C(=O)NCCO)cc2)n1 (centres undefined) | n | x | 44.9 | x | n | 76.4 | n | 57.7 | n
COc1ccc(C2=NS(=O)(=O)N(C)C(C(=O)NC(C)c3ccccc3)=C2)cc1OC (centres undefined) | n | n | n | n | n | x | x | x | x
C=CCc1cc(OC)ccc1OCCOCCN1CCc2ccccc2C1 | n | n | 48 | n | n | 56 | n | n | n
SMILES | TAAR1 antagonist | DAGLB inhibitor | TAAR1 ag | GPR7 antagonist | MPTP inh | TAAR1 ag conf | Ga16 ag counter | TAAR1 desensitize | Ga16 antag count
CC1(c2ccc([N+](=O)[O-])cc2)NC(=O)N(CC(=O)c2ccc3c(c2)OCO3)C1=O (centres undefined) | n | n | 90 | x | n | 117 | 70 | 76 | 37
CC(NC(=O)Cc1ccc(-c2ccccc2)cc1)c1ccccc1 (centres undefined) | n | n | 60.5 | n | n | n | 17.6 | n | n
CCCCCCCCN1C(=O)[C@H](CC(=O)NCCCC)C[C@@]2(C(=O)OCC)CCCC=C12 | n | x | n | x | n | x | x | x | x
O=C1NC[C@H](Cc2ccccc2)N(C[C@@H]2CCCN2C[C@H](Cc2ccc(O)cc2)N2C[C@H](Cc3ccccc3)N(CCc3ccccc3)C(=O)C2=O)C1=O | n | x | n | x | n | x | x | x | x
C[C@H](O)[C@@H]1CN2CCc3ccc(-c4ccc5c(c4)OCO5)cc3[C@@H]2C[C@@H]1N(C)Cc1cc(Cl)cc(Cl)c1 | n | x | n | x | x | x | x | x | x
CCN(CC)CCCNC(=O)c1cc(-c2ccccc2)c(N2CCCCC2)s1 | n | n | 53 | n | n | 55 | 34 | n | n
NC(N)=NCCCC(NC(=O)c1ccccc1)C(=O)Nc1ccc([N+](=O)[O-])cc1 (centres undefined) | n | n | n | x | n | x | x | x | x
CCCCCCCCN1C(=O)[C@H](CC(=O)NCCc2ccccc2OC)C[C@@]2(C(=O)OCC)CCCC=C12 | n | x | 56.2 | x | n | 56.5 | n | n | n
c1ccc(CNc2c(C3CCNCC3)nc3scc(-c4ccccc4)n23)cc1 | n | x | n | x | n | x | x | x | x
C=CCN=C1NC(c2ccc(C(F)(F)F)cc2)C(C(=O)OC)=C(C)N1Cc1ccccc1C(F)(F)F (centres undefined) | n | x | n | x | x | x | x | x | x
CCCCOCC1CN(Cc2ccccc2OC)S(=O)(=O)c2cc(Cl)ccc2O1 (centres undefined) | n | x | n | x | x | x | x | x | x
CCOC(=O)c1ccc(NC(=S)N2CCSC2c2ccc(Br)cc2)cc1 (centres undefined) | 103.3 | n | 138.2 | n | n | 129.7 | 92.7 | 101.6 | 84.7
O=C(NCCc1ccccc1)c1ccc(CS(=O)(=O)Cc2ccccc2F)o1 | n | n | 55.5 | n | n | 83.3 | n | 66.4 | n
COc1ccc(CCN2C(=O)CSC2c2ccc(OC)c(OC)c2)cc1OC (centres undefined) | n | n | n | n | n | x | x | x | x
CCOc1ccccc1-c1ccc(C(=O)NCc2ccc(Cl)cc2)o1 | n | x | n | x | n | x | x | x | x
CC(C)[C@H](NC(=O)C1CCCC1)C(=O)N1CCC[C@H]1C(=O)NCCc1ccccc1Cl | 75.0 | x | 86.9 | x | x | 85.4 | n | 86.8 | n
O=C(NCCc1ccccc1)C1CCN(C(=O)c2ccc([N+](=O)[O-])cc2)CC1 | x | n | x | n | n | x | n | x | n
CS(=O)(=O)N(Cc1ccccc1)c1ccc(C(=O)N2CCc3ccccc3C2)cc1 | 91.4 | n | 93.0 | n | n | 101.3 | n | 96.7 | 24.5
CC(=O)Oc1ccccc1Cn1c(C)c(C(=O)NCc2cccc([N+](=O)[O-])c2)sc1=O | n | x | n | x | n | x | x | x | x
